This is an account of results in ChEMBL document CHEMBL1155472, “Versatile synthesis of new cytotoxic agents structurally related to hemiasterlins” (Bioorg Med Chem Lett, 2010).

Assay [1] can be described thus: Cytotoxicity against rat N1S1 cells after 2 days by Alamar blue staining. It is filed as functional, cell-based. The note with it: N1-S1, 48 h. Summed up:
(§1)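 UCI-101 human ovarian cancer cells and N1–S1 rat hepatoma cells were exposed to a range of concentrations for 2 days. Growth suppression was read by Alamar blue staining, with each concentration run in triplicate, and plotted against concentration.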

Assay [2] can be described thus: Cytotoxicity against human UCI101 cells after 2 days by Alamar blue staining. It is filed as functional, cell-based. The settings on record: UCI101, 48 h. The essentials: as §1
Assay [3] in a line: Inhibition of tubulin polymerization at 5 uM. The essentials: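 Tubulin polymerization was run with a commercial polymerization assay kit, and polymerization curves were recorded over time. Colchicine and paclitaxel were run alongside as reference controls.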
The nature of assay [4]: Cell cycle arrest in human UCI101 cells assessed as accumulation at G2 phase at 10 nM after 16 hrs using ethidium bromide staining by FACS analysis. The format is functional, cell-based.
Assay [5] is described as follows: Cell cycle arrest in human UCI101 cells assessed as accumulation at G2 phase at 20 nM after 16 hrs using ethidium bromide staining by FACS analysis. The format is functional, cell-based.
Assay [6] is described as follows: Cell cycle arrest in human UCI101 cells assessed as accumulation at G2 phase at 25 nM after 16 hrs using ethidium bromide staining by FACS analysis. It is filed as functional, cell-based.
The subject of assay [7] is UCI101. In words: Cytotoxicity against human UCI101 cells at 1 mM after 2 days by Alamar blue staining. It is filed as functional, cell-based. The essentials: as §1
Assay [8] concerns N1S1. Kind of assay: Cytotoxicity against rat N1S1 cells at 1 mM after 2 days by Alamar blue staining. It is filed as functional, cell-based. The essentials:
as §1

Activity calls are given as the source filed them. The rule behind the calls is not given here.

In the case of `C/C(=C\[C@H](C(C)C)N(C)C(=O)[C@@H](NC(=O)C(C)NC(C)(C)c1ccc2ccccc2c1)C(C)(C)C)C(=O)O` (stereo partly drawn), the IC50 in assay [1] and in assay [2] was 200 nM in each case.
As for `C/C(=C\[C@H](C(C)C)N(C)C(=O)[C@@H](NC(=O)[C@@H](C)NC(C)(C)c1ccccc1)C(C)(C)C)C(=O)O`, the result in assay [3], in assay [4], in assay [5] and in assay [6] was Active. In assay [1], this compound registered an IC50 of 20 nM.
For `CC(NC(C)(C)c1ccccc1)C(=O)N[C@H](C(=O)N(C)c1cccc(C(=O)O)c1)C(C)C` (stereo partly drawn), the Activity entry in assay [7] and in assay [8] was “Not toxic” each time.
Turning to `C/C(=C\[C@H](C(C)C)N(C)C(=O)[C@@H](NC(=O)[C@@H](C)NC(C)(C)c1ccccc1)C(C)C)C(=O)O`, the inhibition result in assay [3] is “Active”. The Activity in assay [4] worked out at 4.7%; in assay [5] it was 11%; in assay [6] it was 12%. The same compound came in with an IC50 in assay [2] of 20 nM.
For `C/C(=C\[C@H](C(C)C)N(C)C(=O)[C@@H](NC(=O)C(C)NC1CCCCC1)C(C)(C)C)C(=O)O` (mixture of isomers), the Activity entry in assay [7] and in assay [8] was “Not toxic” each time.
`C/C(=C\[C@H](C(C)C)N(C)C(=O)[C@@H](NC(=O)[C@H](C)NC(C)(C)c1ccccc1)C(C)(C)C)C(=O)O`: the IC50 in assay [1] and in assay [2] was 200 nM each time.
